Test results reported in ChEMBL document CHEMBL1128395, “Design and synthesis of novel inhibitors of HIV-1 reverse transcriptase” (J Med Chem, 1995).

What follows are compounds tested on MT4 (assay: Compound was evaluated for effective concentration required to achieve 50% protection of MT-4 cells against cytopathic effect of HIV-1). Settings: Homo sapiens.
Type: functional, cell-based

In the case of `Cc1c(O)nc(O)nc1Sc1ccccc1`, the EC50 is reported as greater than 250 µM.

What follows are compounds tested against Human immunodeficiency virus type 1 reverse transcriptase (Human immunodeficiency virus 1, UniProt Q72547) (assay: Inhibitory activity against HIV-1 Reverse transcriptase). Settings: not given.
Outline: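 Cell-free HIV-1 reverse transcriptase inhibition assay, with TIBO and BI-RG-587 run as reference inhibitors. IC50 is the inhibitor concentration giving 50% enzyme inhibition, taken as the mean of at least two independent assays.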

Going from `CCOCn1c2c(c(=O)[nH]c1=O)CNc1ccccc1S2` to `CCOCCOCn1c2c(c(=O)[nH]c1=O)CNc1ccccc1S2`, the IC50 falls from 50.2 µM to 0.64 µM (78-fold).

`O=c1[nH]c(=O)n(COCCO)c2c1C(c1ccccc1)Nc1ccccc1S2` (configuration not stated) and `CC(=O)OCCOCn1c2c(c(=O)[nH]c1=O)C(c1ccccc1)Nc1ccccc1S2` (configuration not stated) cannot be ordered by IC50: greater than 100 µM for the first, greater than 100 µM for the second.

Going from `CC(=O)OCCOCn1c2c(c(=O)[nH]c1=O)CNc1ccccc1S2` to `O=c1[nH]c(=O)n(COCCO)c2c1CNc1ccccc1S2`, the IC50 rises from 11.5 µM to greater than 100 µM.

`O=c1[nH]c(=O)n(COCCO)c2c1C(c1ccc([N+](=O)[O-])cc1)Nc1ccccc1S2` (configuration not stated) and `CC(=O)OCCOCn1c2c(c(=O)[nH]c1=O)C(=O)Nc1ccccc1S2` cannot be ordered by IC50: greater than 100 µM for the first, greater than 100 µM for the second.

Compared with `CC(=O)OCCOCn1c2c(c(=O)[nH]c1=O)CN(C)c1ccccc1S2`, `CC(=O)OCCOCn1c2c(c(=O)n(C)c1=O)CNc1ccccc1S2` is higher in IC50: 14.7 µM for the first, greater than 100 µM for the second.

With `O=c1[nH]c2c(c(=O)[nH]1)CNc1ccccc1S2` [PYRIMIDOBENZOTHIAZEPINE] the IC50 was greater than 100 µM.
